# Measured values: ChEMBL document CHEMBL5257020, “Discovery of a 9-mer Cationic Peptide (LTX-315) as a Potential First in Class Oncolytic Peptide” (J Med Chem, 2016)
# Where a SMILES comes first, the peptide text is derived from it. [ ]: non-standard residue; d: D form. ξ: configuration not given here. Bip = N[C@@H](Cc1ccc(-c2ccccc2)cc1)C(=O)O; ξDip = NC(C(=O)O)C(c1ccccc1)c1ccccc1
# Legend:
# [1] = test system: T47D; assay: Cytotoxicity against human T47D cells assessed as inhibition of cell proliferation incubated for 4 hrs by MTS assay; format: functional, cell-based
# Outline: (§1)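 Cells grown in RPMI-1640 with 2 mM L-glutamine and 10% FBS, plated, then held 24 h at 37 °C. Adherent lines washed once in FBS-free medium. Cells exposed 4 h at 37 °C, 5% CO2 in FBS-free medium to 10 concentrations (1/4 steps, 400 μM top). 1% Triton X-100 served as positive control. MTS/PMS added for 2 h, then OD 490 nm read. IC50 from semilog curves; three independent experiments, quadruplicate wells.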
# [2] = test system: HepG2; assay: Cytotoxicity against human HepG2 cells assessed as inhibition of cell proliferation incubated for 4 hrs by MTS assay; format: functional, cell-based; conditions: HepG2, 4 h; outline: as §1
# [3] = test system: HCT-116; assay: Cytotoxicity against human HCT-116 cells assessed as inhibition of cell proliferation incubated for 4 hrs by MTS assay; format: functional, cell-based; conditions: HCT-116, 4 h; outline: as §1
# [4] = Cytotoxicity against human U-87 MG cells assessed as inhibition of cell proliferation incubated for 4 hrs by MTS assay; format: functional, cell-based, U-87MG ATCC; outline: as §1
# [5] = test system: MCF7; assay: Cytotoxicity against human MCF7 cells assessed as inhibition of cell proliferation incubated for 4 hrs by MTS assay; format: functional, cell-based; conditions: MCF7, 4 h; outline: as §1
# [6] = test system: A20; assay: Cytotoxicity against mouse A20 lymphoma cells assessed as inhibition of cell proliferation incubated for 4 hrs by MTT assay; format: functional, cell-based; conditions: A20, 4 h
# Outline: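 Murine A20 cells cultured in RPMI-1640 with 2 mM L-glutamine, 1.5 g/L sodium bicarbonate, 4.5 g/L glucose, 10 mM HEPES, 1.0 mM sodium pyruvate, 0.05 mM 2-mercaptoethanol and 10% FBS, without antibiotics, at 37 °C, 5% CO2. IC50 from three or more independent measurements, given as mean ± SD.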
# [7] = test system: SK-HEP1; assay: Cytotoxicity against human SK-HEP1 cells assessed as inhibition of cell proliferation incubated for 4 hrs by MTS assay; format: functional, cell-based; conditions: SK-HEP1, 4 h; outline: as §1
# [8] = test system: IGROV-1; assay: Cytotoxicity against human IGROV-1 cells assessed as inhibition of cell proliferation incubated for 4 hrs by MTS assay; format: functional, cell-based; conditions: IGROV-1, 4 h; outline: as §1
# [9] = test system: Raji; assay: Cytotoxicity against human Raji cells assessed as inhibition of cell proliferation incubated for 4 hrs by MTS assay; format: functional, cell-based; outline: as §1
# [10] = test system: K562; assay: Cytotoxicity against human K562 cells assessed as inhibition of cell proliferation incubated for 4 hrs by MTS assay; format: functional, cell-based; conditions: K562, 4 h; outline: as §1
# [11] = test system: COLO 205; assay: Cytotoxicity against human COLO 205 cells assessed as inhibition of cell proliferation incubated for 4 hrs by MTS assay; format: functional, cell-based; conditions: COLO 205, 4 h; outline: as §1
# [12] = test system: Ramos; assay: Cytotoxicity against human Ramos cells assessed as inhibition of cell proliferation incubated for 4 hrs by MTS assay; format: functional, cell-based; outline: as §1
# [13] = test system: KARPAS-299; assay: Cytotoxicity against human KARPAS-299 cells assessed as inhibition of cell proliferation incubated for 4 hrs by MTS assay; format: functional, cell-based; conditions: KARPAS-299, 4 h; outline: as §1
# [14] = test system: NCI-H460; assay: Cytotoxicity against human NCI-H460 cells assessed as inhibition of cell proliferation incubated for 4 hrs by MTS assay; format: functional, cell-based; conditions: NCI-H460, 4 h; outline: as §1
# [15] = test system: MDA-MB-231; assay: Cytotoxicity against human MDA-MB-231 cells assessed as inhibition of cell proliferation incubated for 4 hrs by MTS assay; format: functional, cell-based; conditions: MDA-MB-231, 4 h; outline: as §1
# [16] = Cytotoxicity against human MINO cells assessed as inhibition of cell proliferation incubated for 4 hrs by MTS assay; format: functional, cell-based; outline: as §1
# [17] = test system: RPMI-8226; assay: Cytotoxicity against human RPMI-8226 cells assessed as inhibition of cell proliferation incubated for 4 hrs by MTS assay; format: functional, cell-based; conditions: RPMI-8226, 4 h; outline: as §1
# [18] = Cytotoxicity against mouse AT84 cells assessed as inhibition of cell proliferation incubated for 4 hrs by MTT assay; format: functional, cell-based; conditions: AT84, 4 h
# [19] = Cytotoxicity against human IGROV(CDDP) cells assessed as inhibition of cell proliferation incubated for 4 hrs by MTS assay; format: functional, cell-based; outline: as §1
# [20] = Cytotoxicity against human Hs 445 cells assessed as inhibition of cell proliferation incubated for 4 hrs by MTS assay; format: functional, cell-based; conditions: Hs 445, 4 h; outline: as §1
# [21] = test system: MDA-MB-435S; assay: Cytotoxicity against human MDA-MB-435S cells assessed as inhibition of cell proliferation incubated for 4 hrs by MTS assay; format: functional, cell-based; outline: as §1
# [22] = test system: OVCAR-3; assay: Cytotoxicity against human OVCAR-3 cells assessed as inhibition of cell proliferation incubated for 4 hrs by MTS assay; format: functional, cell-based; conditions: OVCAR-3, 4 h; outline: as §1
# [23] = test system: CCRF-CEM; assay: Cytotoxicity against human CCRF-CEM cells assessed as inhibition of cell proliferation incubated for 4 hrs by MTS assay; format: functional, cell-based; outline: as §1
# [24] = test system: A498; assay: Cytotoxicity against human A498 cells assessed as inhibition of cell proliferation incubated for 4 hrs by MTS assay; format: functional, cell-based; conditions: A498, 4 h; outline: as §1
# [25] = test system: SU-DHL-1; assay: Cytotoxicity against human SU-DHL-1 cells assessed as inhibition of cell proliferation incubated for 4 hrs by MTS assay; format: functional, cell-based; conditions: SU-DHL-1, 4 h; outline: as §1
# [26] = test system: Malme-3M; assay: Cytotoxicity against human Malme-3M cells assessed as inhibition of cell proliferation incubated for 4 hrs by MTS assay; format: functional, cell-based; outline: as §1
# [27] = test system: K562; assay: Cytotoxicity in imatinib resistant human K562 cells assessed as inhibition of cell proliferation incubated for 4 hrs by MTS assay; format: functional, cell-based; conditions: K562, 4 h
# Outline: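 Oncodesign panel MTS/PMS assay. Cells in RPMI-1640 + 10% FBS. After 24 h pre-plating, adherent lines washed in FBS-free medium. Cells exposed 4 h at 37 °C in FBS-free medium to 10 concentrations, 1/4 dilutions from 400 μM top. Triton X-100 (1% final) positive control. MTS/PMS added, 2 h, OD 490 nm. IC50 from semilog curves. Three independent experiments, quadruplicate wells.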
# [28] = test system: A549; assay: Cytotoxicity against human A549 cells assessed as inhibition of cell proliferation incubated for 4 hrs by MTS assay; format: functional, cell-based; conditions: A549, 4 h; outline: as §1
# [29] = test system: SK-MEL-2; assay: Cytotoxicity against human SK-MEL-2 cells assessed as inhibition of cell proliferation incubated for 4 hrs by MTS assay; format: functional, cell-based; conditions: SK-MEL-2, 4 h; outline: as §1
# [30] = test system: SH-SY5Y; assay: Cytotoxicity against human SH-SY5Y cells assessed as inhibition of cell proliferation incubated for 4 hrs by MTS assay; format: functional, cell-based; outline: as §1
# [31] = test system: HT-29; assay: Cytotoxicity against human HT-29 cells assessed as inhibition of cell proliferation incubated for 4 hrs by MTS assay; format: functional, cell-based; conditions: HT-29, 4 h; outline: as §1
# [32] = test system: PANC-1; assay: Cytotoxicity against human PANC-1 cells assessed as inhibition of cell proliferation incubated for 4 hrs by MTS assay; format: functional, cell-based; conditions: PANC-1, 4 h; outline: as §1
# [33] = test system: 786-0; assay: Cytotoxicity against human 786-0 cells assessed as inhibition of cell proliferation incubated for 4 hrs by MTS assay; format: functional, cell-based; conditions: 786-0, 4 h; outline: as §1
# [34] = test system: BXPC-3; assay: Cytotoxicity against human BXPC-3 cells assessed as inhibition of cell proliferation incubated for 4 hrs by MTS assay; format: functional, cell-based; conditions: BXPC-3, 4 h; outline: as §1
# [35] = test system: Toledo; assay: Cytotoxicity against human Toledo cells assessed as inhibition of cell proliferation incubated for 4 hrs by MTS assay; format: functional, cell-based; outline: as §1
structure (smiles),measurement,setting,value
NCCCC[C@H](NC(=O)C(NC(=O)[C@H](Cc1c[nH]c2ccccc12)NC(=O)[C@H](CCCCN)NC(=O)[C@H](CCCCN)NC(=O)[C@H](Cc1c[nH]c2ccccc12)NC(=O)[C@H](Cc1c[nH]c2ccccc12)NC(=O)[C@H](CCCCN)NC(=O)[C@@H](N)CCCCN)C(c1ccccc1)c1ccccc1)C(N)=O (stereo not given in full) (H-KKWWKKW[ξDip]K-NH2),IC50,[1],1.2 µM
same,IC50,[2],6.7 µM
same,IC50,[3],3.4 µM
same,IC50,[4],6.6 µM
same,IC50,[5],2.2 µM
same,IC50,[6],8.3 µM
same,IC50,[7],5.1 µM
same,IC50,[8],6.4 µM
same,IC50,[9],4.9 µM
same,IC50,[10],3 µM
same,IC50,[11],2.6 µM
same,IC50,[12],1.7 µM
same,IC50,[13],4.8 µM
same,IC50,[14],3.4 µM
same,IC50,[15],3.6 µM
same,IC50,[16],3.7 µM
same,IC50,[17],1.9 µM
same,IC50,[18],11 µM
same,IC50,[19],3.2 µM
same,IC50,[20],1.7 µM
same,IC50,[21],3.1 µM
same,IC50,[22],5.2 µM
same,IC50,[23],2.6 µM
same,IC50,[24],2.9 µM
same,IC50,[25],2.3 µM
same,IC50,[26],3.3 µM
same,IC50,[27],3 µM
same,IC50,[28],2.8 µM
same,IC50,[29],5.2 µM
same,IC50,[30],3.3 µM
same,IC50,[31],3.3 µM
same,IC50,[32],3.8 µM
same,IC50,[33],5.8 µM
same,IC50,[34],3.7 µM
same,IC50,[35],2.3 µM
NCCCC[C@H](NC(=O)[C@H](Cc1c[nH]c2ccccc12)NC(=O)[C@H](Cc1c[nH]c2ccccc12)NC(=O)[C@H](CCCCN)NC(=O)[C@H](CCCCN)NC(=O)[C@H](Cc1c[nH]c2ccccc12)NC(=O)[C@H](Cc1ccc(-c2ccccc2)cc1)NC(=O)[C@H](CCCCN)NC(=O)[C@@H](N)CCCCN)C(N)=O (H-KK[Bip]WKKWWK-NH2),IC50,[1],2.4 µM
same,IC50,[2],8.7 µM
same,IC50,[3],8.6 µM
same,IC50,[4],16.9 µM
same,IC50,[5],4.6 µM
same,IC50,[6],8.3 µM
same,IC50,[7],7.9 µM
same,IC50,[8],14.3 µM
same,IC50,[9],8.7 µM
same,IC50,[10],7.4 µM
same,IC50,[11],5.7 µM
same,IC50,[12],3.8 µM
same,IC50,[13],8.7 µM
same,IC50,[14],8.7 µM
same,IC50,[15],9.3 µM
same,IC50,[16],5.9 µM
same,IC50,[17],4.1 µM
same,IC50,[18],11.3 µM
same,IC50,[19],6.6 µM
same,IC50,[20],2.5 µM
same,IC50,[21],9.8 µM
same,IC50,[22],14.1 µM
same,IC50,[23],5.3 µM
same,IC50,[24],6.4 µM
same,IC50,[25],5.6 µM
same,IC50,[26],7.1 µM
same,IC50,[27],7.6 µM
same,IC50,[28],7.8 µM
same,IC50,[29],11 µM
same,IC50,[30],8.8 µM
same,IC50,[31],8.9 µM
same,IC50,[32],9.5 µM
same,IC50,[33],13.8 µM
same,IC50,[34],8.2 µM
same,IC50,[35],5.4 µM
